This is a sample that favours compounds with a hit; in the whole collection about 2.9% have one here.
Wee1 degr inh – Wee1 degradation inhibitors, primary screen, cell-based, HeLa, Wee1K328M-luciferase, luminescence; Wee1-like protein kinase (Homo sapiens), P30291; HeLa Luc-Wee1K328M stability; 100% = proteasome inhibitor MG132 effect; reporter increase, % at 5 µM; hit rate 1.2% among 220,000;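 active = activation above the mean of all tested compounds plus 3 SD, set per screening run, cut at about 8.8% in these data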;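 note: cells exposed to compound for 20 h before luminescence read; 0% = DMSO alone and 100% = MG132 at 30 µM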
AI-2 QS modul – Vibrio harveyi AI-2 quorum sensing modulators, primary screen, JMH597 strain, luminescence/OD600 ratio | Vibrio harveyi JMH597 AI-2 luminescence/OD600 ratio, 9 h; hits give low values; strain lacks LuxN and CqsS sensors; 0 = neutral-control median | AID 2094, 2009 | hit rate 0.4% among 300,000 | activity change, % at 7.5 µM; in the data active = activity change below about -75%, passing the limit was not always enough; inconclusive = no clear call, values can overlap the other calls;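 note: luminescence divided by OD600 gain over 9 h not by final OD600 alone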
RanGTP-Impb inh – inhibitors of RanGTP-importin-beta interaction, primary screen, biochemical, FRET, CFP-Ran, YFP-importin-beta, homogeneous; Ran GTPase (GTP-bound) - importin-beta complex; cell-free CFP-Ran/YFP-importin-beta FRET ratio; inhibition, % (test concentration not listed); hit rate 1.1% among 300,000;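 active = more than half of the replicate wells show a fall in the fluorescence ratio signal beyond about 16%, limit read from the data, passing the limit was not always enough; inconclusive = exactly half of the replicate wells pass the set limit; inactive = fewer than half of replicates pass the limit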;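 note: 0% = DMSO wells and 100% = Ran loaded with GDP instead of GTP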
Runt-CBFb FRET – inhibitors of RUNX1 Runt–CBFb binding, primary screen, biochemical, FRET, Cerulean-Runt, Venus-CBFb, uHTS. Runt-related transcription factor 1 (Homo sapiens) + Core-binding factor subunit beta …. Cerulean-Runt/Venus-CBFb FRET ratio 530/480, 1 h. inhibition, % at 20 µM. hit rate 0.46% among 220,000. AID 1496, 2009;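 active = inhibition over about 50% at 20 µM in the single-dose screen, limit read from the data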;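 note: 0% = DMSO wells and 100% = excess unlabeled CBFb competitor control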
Target sequence (Q01196 whole entry, looked up): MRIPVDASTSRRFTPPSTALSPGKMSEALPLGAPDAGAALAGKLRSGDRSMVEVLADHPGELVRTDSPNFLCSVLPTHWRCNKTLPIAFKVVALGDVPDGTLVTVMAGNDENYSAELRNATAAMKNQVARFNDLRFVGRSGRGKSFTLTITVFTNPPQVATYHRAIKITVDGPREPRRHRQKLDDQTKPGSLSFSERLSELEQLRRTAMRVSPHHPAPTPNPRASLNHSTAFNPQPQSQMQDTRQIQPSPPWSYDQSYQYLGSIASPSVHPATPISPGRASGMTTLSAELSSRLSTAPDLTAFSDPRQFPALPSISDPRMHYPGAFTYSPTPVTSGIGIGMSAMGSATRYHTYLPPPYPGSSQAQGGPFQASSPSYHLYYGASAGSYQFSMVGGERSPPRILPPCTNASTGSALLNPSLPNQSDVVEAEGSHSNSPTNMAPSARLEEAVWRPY
Target sequence (Q13951 whole entry, looked up): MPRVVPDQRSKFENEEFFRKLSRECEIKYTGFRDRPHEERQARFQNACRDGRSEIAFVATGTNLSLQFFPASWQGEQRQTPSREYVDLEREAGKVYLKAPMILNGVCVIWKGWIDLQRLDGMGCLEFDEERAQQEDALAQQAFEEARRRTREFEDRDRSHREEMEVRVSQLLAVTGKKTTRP
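Assay system: Cerulean-Runt domain fusion protein, energy donor; Signal: fluorescence energy transfer, 422 nm excitation, 530/480 nm emission; Timing: 1 h compound exposure, room temperature; Control set: unlabeled CBFb; Medium: Tris buffer pH 7.5 with salts and BSA; Compound: single test concentration of 20 µM, 1% DMSO final; Probe or stimulus: Venus-CBFb 100 nM.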
proKLK7 act – proKLK7 zymogen activators, primary screen, biochemical, fluorescence intensity. purified proKLK7, EDANS-DABCYL substrate fluorescence; 100% is mature enzyme control, 0% vehicle. activation, % at 7 µM. hit rate 0.9% among 370,000;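 active = activation above the mean of all tested compounds plus 3 SD, computed per campaign excluding outliers beyond control limits, cut at about 13% in these data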
Runt-SMMHC FRET – inhibitors of RUNX1 Runt–CBFb-SMMHC binding, primary screen, biochemical, FRET, Cerulean-Runt, Venus-CBFb-SMMHC, uHTS | Runt-related transcription factor 1 (Homo sapiens) + Core-binding factor subunit beta … | Cerulean-Runt/Venus-CBFb-SMMHC FRET ratio 530/480, 1 h | inhibition, % at 20 µM | hit rate 0.74% among 220,000;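 active = mean inhibition across duplicate retests at 20 µM reaching about 50%, limit read from the data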;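 note: 0% = DMSO wells and 100% = wells with excess untagged CBFb-SMMHC; inhibitors lower the FRET ratio by blocking Runt binding to CBFb-SMMHC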
Wee1 stab conf – Wee1 degradation inhibitors, confirmation, cell-based, HeLa, Wee1K328M-luciferase, luminescence, triplicate; activation, % at 5 µM; HeLa Luc-Wee1K328M degradation; vehicle 0%, proteasome-blocked wells 100%; hit rate 4% among 1,100; AID 1410, 2008; shares compounds with Wee1 degr inh; in the data active = activation above about 8.9%
* hit, by the source's call; ? = inconclusive; · = no result given.

SMILES	Wee1 degr inh	AI-2 QS modul	RanGTP-Impb inh	Runt-CBFb FRET	proKLK7 act	Runt-SMMHC FRET	Wee1 stab conf
O=C(COC(=O)c1cc(Cl)ccc1[N+](=O)[O-])NC1CC1	·	·	·	·	0	·	·
Cc1ccc(O)c(NC(=O)c2cc([N+](=O)[O-])ccc2Cl)c1	11*	28	4	2	0	-2	4
Cc1cccc(-c2cccc3nccn23)c1	·	·	·	·	11	·	·
CCOC(=O)C1CCN(C(=O)COC(=O)c2ccc([N+](=O)[O-])o2)CC1	·	·	·	·	0	·	·
COC(=O)c1cc(-c2c(C)oc3cc(OC(C)C)ccc3c2=O)c(C)o1	2	34	?	0	0	-1	·
CCOc1ccc(CC(=O)NNC(=S)NC)cc1	14*	8	-5	1	0	-3	-3
C[C@@H]1CN([C@@H](C)CO)C(=O)CCCn2cc(nn2)CO[C@H]1CN(C)C(=O)Nc1cccc2ccccc12	·	·	·	·	-5	·	·
O=C(Nc1nc2c(s1)CCCC2)c1ccc2ncsc2c1	20*	-21	8	34	-24	10	1
Cc1ccc(C2=NN(S(C)(=O)=O)C(c3cccs3)C2)cc1 (configuration not stated)	11*	12	0	·	0	-3	6
COc1cc(/C=N/N=C(/C(=O)c2ccccc2)c2ccccc2)cc(OC)c1O	12*	26	5	-1	1	27	0
O=C(Nc1ncc(Cc2ccccc2)s1)C1CCCO1 (configuration not stated)	11*	-31	0	3	0	3	0
CCN1/C(=C/C=C/C=C/c2sc3ccccc3[n+]2CC)Sc2ccccc21	2	?	0	17	·	20	·
O=C(NC(=S)NCCc1ccccc1)c1cccc(Cl)c1	·	16	3	·	0	·	·
CCOc1cccc(C=NNC(=O)C(=O)Nc2cccc(C(F)(F)F)c2)c1O	·	·	·	·	0	·	·
O=C(COc1ccc(CO)cc1Cl)Nc1ccc(F)cc1	16*	4	-2	2	0	-2	-5
COc1ccc(C(CNC(=O)C(=O)Nc2ccc3c(c2)OCCO3)N2CCN(C)CC2)cc1 (configuration not stated)	·	-18	0	·	0	·	·
Cc1csc(NC(=O)CCCC(=O)c2ccccc2)n1	·	0	?	·	-1	·	·
CN(CCc1ccccc1)C(=O)c1ccc(NC(=O)Cc2ccc(NC(=O)C3CCN(C(=O)c4ccccc4)CC3)cc2)cc1	·	·	·	·	1	·	·
O=C1NC(NS(=O)(=O)c2ccc(Cl)cc2)(C(F)(F)F)C(=O)N1Cc1cccnc1 (configuration not stated)	7	16	6	0	-1	-1	·
COc1ccc(NC(=O)CNc2ccc(C#N)cc2)cc1	-1	-10	4	1	0	2	·
O=C(O)Cc1ccc(NC(=O)CCN2C(=O)c3ccc([N+](=O)[O-])cc3C2=O)cc1	15*	6	1	3	0	-5	1
CC(=O)Nc1ccc(N=Nc2ccccc2)cc1[N+](=O)[O-]	·	·	·	·	0	·	·
CCOc1ccccc1NC(=O)Nc1cnccn1	17*	6	2	0	0	0	2
COc1ccc(OC)c2sc(N3CCN(c4ccccc4)CC3)nc12	22*	14	3	·	0	·	1
CN(CCOc1ccccc1)C(=O)c1cc([N+](=O)[O-])cc([N+](=O)[O-])c1	17*	37	-3	-1	1	-1	-3
SMILES	Wee1 degr inh	AI-2 QS modul	RanGTP-Impb inh	Runt-CBFb FRET	proKLK7 act	Runt-SMMHC FRET	Wee1 stab conf
O=C1N(c2ccccc2)CC2C(c3ccccc3)C(c3ccccc3)N3CCCC123 (configuration not stated)	·	·	·	·	0	·	·
CCn1cc2nc(SCC(=O)Nc3ccc(OC)cc3OC)n(Cc3ccc(OC)cc3)c(=O)c2n1	·	21	-8	·	0	·	·
O=C1c2ccccc2C(=O)N1CCCCNc1ccccc1	·	·	·	·	1	·	·
CC(OC(=O)C1CCN(S(=O)(=O)c2ccc(C(C)(C)C)cc2)CC1)C(=O)N(C)C1CCCCC1 (configuration not stated)	·	·	·	·	0	·	·
COc1ccc(-c2nnc(SCC(=O)N/N=C/c3ccccc3C(=O)O)n2-c2ccc(Cl)cc2)cc1	12*	23	0	2	-1	-8	1
O=C(CC1C(=O)N(c2ccccc2)C(=S)N1c1ccccc1)c1ccc(Br)cc1 (configuration not stated)	67*	12	2	2	0	3	1
CNC(=S)Nc1ccc(OCc2ccccc2)cc1	1	8	-3	0	0	-2	·
Cc1ccc2[nH]cc(CCNC(=O)c3ccco3)c2c1	·	14	2	·	0	·	·
Cc1cc(N2CCN(C3CCCC3)CC2)n2c(nc3ccccc32)c1C#N	0	15	7	32	-13	53*	·
CS(=O)(=O)N(Cc1ccc(C(=O)NN=C2CCCCCC2)cc1)c1ccccc1	1	14	3	0	-1	4	·
Cc1ccc2c(c1)N(C(C)C(=O)NCCc1ccccc1)C(=O)CO2 (configuration not stated)	12*	11	?	1	0	6	0
O=C(Nc1cccc(Cl)c1)Nc1ccc(Br)cc1F	13*	24	0	-3	1	-10	-1
O=C(COC(=O)c1ccccc1NCCO)NCCC1=CCCCC1	·	29	8	·	10	·	·
Cc1ccc(O)c(NC(=O)C2CC(c3c(F)cccc3Cl)=NO2)c1 (configuration not stated)	2	-34	-1	0	0	-3	·

Compound activity from PubChem BioAssay.
